Laboratory results reported in publication PMC5567870 (Journal of natural products, 2017).

Columns and labels:
Gα protein = Gα protein (Homo sapiens, UniProt P09471); test: Differential scanning fluorimetry; type: binding; conditions: DSF, data not shown
RGS17 [1] = biological target: T1, RGS17 (Homo sapiens, UniProt Q9UGC6); test: Differential scanning fluorimetry; type: binding; conditions: DSF
T1 sequence (Q9UGC6 72-206 limits assumed): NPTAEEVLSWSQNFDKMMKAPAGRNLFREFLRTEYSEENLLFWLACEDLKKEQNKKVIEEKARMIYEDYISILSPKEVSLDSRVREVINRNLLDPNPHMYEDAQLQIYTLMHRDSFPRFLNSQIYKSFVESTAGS

RGS17 [2] = biological target: T1, RGS17; test: Isothermal titration calorimetry; type: binding; conditions: for change in enthalpy ΔH / entropic change TΔS / protein:ligand binding stoichiometry / ΔG binding: ITC
RGS17ΔN (1ZV4 construct) = biological target: T2, RGS17ΔN (1ZV4 construct) (Homo sapiens, UniProt Q9UGC6); test: Covalent modification of RGS17 by ESI-TOFMS; type: binding; conditions: ESITOFMS, 5:1 test compound to RGS17, 72 h
T2 sequence (Q9UGC6 72-206): T1 sequence (Q9UGC6 72-206 limits assumed)
Method in brief: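 Protein: RGS17ΔN (1ZV4 construct) at 20 µM in 25 mM HEPES, 100 mM NaCl, 5% DMSO, pH 8. Incubated at 4 °C for 72 h with or without 100 µM test compound. Dialysed 24 h at 4 °C against 25 mM NH4HCO3 and 100 µM NaCl to remove noncovalent compound, with a second dialysis for some compounds. Analysed by direct-infusion positive-mode ESI-TOF with spectral deconvolution.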

[3] = biological target: T3, RGS17–Gαo interaction in HEK293T cells (Homo sapiens, UniProt Q9UGC6); test: Confocal localization of GFP full-length RGS17 cotransfected with Gαo; type: cell-based; conditions: 100 µM, 10 min
T3 sequence (Q9UGC6 1-210): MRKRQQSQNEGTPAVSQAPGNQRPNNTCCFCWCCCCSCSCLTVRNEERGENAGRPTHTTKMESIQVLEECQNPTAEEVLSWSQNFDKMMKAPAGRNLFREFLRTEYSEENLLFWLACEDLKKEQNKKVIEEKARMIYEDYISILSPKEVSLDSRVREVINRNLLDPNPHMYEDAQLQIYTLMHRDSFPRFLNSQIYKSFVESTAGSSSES
Method in brief: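 HEK293T cells were plated at 25 000 per well on poly-D-lysine-coated glass-bottom plates and held overnight at 37 °C, 5% CO2. They were cotransfected with hGαo (pcDNA 3.1(+)) and pAcGFP-RGS17FL using Lipofectamine 2000. At 24 h the medium was replaced with serum-free, phenol-red-free DMEM. Test compound was added at 2× in that medium to give 1× final (0.07–0.8% DMSO). Live cells were imaged by confocal microscopy.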

[4] = biological target: T4, RGS17ΔN–Gαo interaction in HEK293T cells (Homo sapiens, UniProt Q9UGC6); test: Confocal localization of GFP-RGS17ΔN cotransfected with hGαo; type: cell-based; conditions: for delocalization of RGS17ΔN from the cell membrane, GFP signal quantification: 10 µM, longer time course; for delocalization of RGS17ΔN from the cell membrane: 100 µM
T4 sequence (Q9UGC6 61-210): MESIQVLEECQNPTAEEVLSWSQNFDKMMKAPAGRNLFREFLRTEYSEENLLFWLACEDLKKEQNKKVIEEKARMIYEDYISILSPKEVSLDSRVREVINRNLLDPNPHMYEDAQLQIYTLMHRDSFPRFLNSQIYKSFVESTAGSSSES

[5] = system: RGS17ΔN–Gαo interaction in HEK293T cells; test: as above; type: cell-based; conditions: 100 µM, imaging time course
A549 lung tumor cells = test: Growth of A549 lung tumor cells; type: cell-based; conditions: up to 1 µM, 6 days in culture, relative to DMSO control
Method in brief: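 Subconfluent A549 cells were trypsinized, counted and plated at 1000 per well in 24-well plates, then left to attach overnight. Triplicate wells received test compound or matched DMSO (≤0.2% final). Confluence was imaged every 2 h for 6 days, with images checked to exclude morphology effects. Change in confluence was expressed relative to DMSO and plotted against concentration. IC50 was solved by linear regression at 0.5 relative growth.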

PC3E cells = test: Prostate tumor cell growth, PC3E; type: cell-based; conditions: for inhibition of PC3E cell growth: dose-response; for sensitization of PC3E cells by overexpression of RGS17: transient transfection, data not shown
TEM4-18 cells = test: Prostate tumor cell growth, TEM4-18; type: cell-based; conditions: dose-response
RWPE-1 cells = test: Prostate cell growth, RWPE-1; type: cell-based; conditions: immortalized epithelial, normal cells
CREB phosphorylation = CREB phosphorylation upon stimulation with forskolin; type: cell-based; conditions: compared to DMSO-treated controls, data not shown
[6] = Solubility in aqueous buffer for ITC; type: physicochemical; conditions: at the high concentration needed for the ITC experiment

Gα protein, sequence (P09471 whole entry): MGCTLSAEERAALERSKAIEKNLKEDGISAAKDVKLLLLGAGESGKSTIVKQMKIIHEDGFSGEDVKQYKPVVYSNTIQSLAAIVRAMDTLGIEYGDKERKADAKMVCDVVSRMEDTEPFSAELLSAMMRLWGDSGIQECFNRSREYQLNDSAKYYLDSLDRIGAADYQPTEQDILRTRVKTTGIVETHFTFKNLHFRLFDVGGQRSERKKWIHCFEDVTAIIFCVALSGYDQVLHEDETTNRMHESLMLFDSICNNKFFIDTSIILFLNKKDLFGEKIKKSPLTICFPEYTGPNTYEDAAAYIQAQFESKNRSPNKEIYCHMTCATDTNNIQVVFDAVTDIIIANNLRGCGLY

Compound	shift in Tm for the G protein (Gα protein)	melting temperature (Tm) shift for RGS17 (RGS17 [1])	Kd (RGS17 [2]) [µM]	change in enthalpy ΔH (RGS17 [2]) [kcal/mol]	entropic change TΔS (RGS17 [2]) [kcal/mol]	protein:ligand binding stoichiometry (RGS17 [2])	ΔG binding (RGS17 [2]) [kcal/mol]	covalent adduct formation with RGS17 (RGS17ΔN (1ZV4 construct))	localization of GFP full-length RGS17 [3]	delocalization of RGS17ΔN from the cell membrane, GFP signal quantification [4]	delocalization of RGS17ΔN from the cell membrane [4]	gross morphological changes indicative of cytotoxicity [5]	inhibition of A549 cell growth (A549 lung tumor cells)	inhibition of PC3E cell growth (PC3E cells)	sensitization of PC3E cells by overexpression of RGS17 (PC3E cells)	inhibition of TEM4-18 cell growth (TEM4-18 cells)	growth arrest of RWPE-1 cells (RWPE-1 cells)	reduction of CREB phosphorylation (CREB phosphorylation)	solubility in aqueous buffer [6]
CC(C)=CCC[C@]1(C)C=Cc2c(O)c3c(c(CC=C(C)C)c2O1)O[C@]12C(=C[C@@H]4C[C@H]1C(C)(C)O[C@@]2(C/C=C(/C)C(=O)O)C4=O)C3=O [compound 3, (−)-gambogic acid]	drastic negative shift																		
C[n+]1cc2c3c(ccc2c2ccc4cc5c(cc4c21)OCO5)OCO3 [compound 1, sanguinarine]		only minor melting temperature (Tm) shifts	1	-0.148	8.0202	0.82	-8.168	could not be detected	remained at the membrane	loss of this enrichment at T = final	disrupt RGS17–Gα interaction	lack of gross morphological changes	sub-micromolar inhibition	inhibited the growth	did not result in a sensitization	inhibited the growth	caused growth arrest	trended toward the proposed mechanism	
O=c1c(-c2cc(O)c(O)c(O)c2)coc2cc(O)c(O)c(O)c12 [compound 4, irigenol]		only minor melting temperature (Tm) shifts		-2.158	6.2313	0.33	-8.389	could not be detected		demonstrated the same trend	disrupt RGS17–Gα interaction	lack of gross morphological changes	did not demonstrate any level of growth inhibition					trended toward the proposed mechanism	
CC1=C(O)C(=O)C=C2C1=CC=C1[C@@]2(C)CC[C@@]2(C)[C@@H]3C[C@](C)(C(=O)O)CC[C@]3(C)CC[C@]12C [compound 2, celastrol]		only minor melting temperature (Tm) shifts						both singly and doubly adducted species		loss of this enrichment at T = final	disrupt RGS17–Gα interaction	lack of gross morphological changes	sub-micromolar inhibition	inhibited the growth	did not result in a sensitization	inhibited the growth	caused growth arrest		not soluble
Cc1ccc(-n2sc(=O)n(Cc3ccc(F)cc3)c2=O)cc1 [CCG-50014, reference compound]											did not result in RGS17ΔN delocalization from the membrane	significant cell shrinkage							
